Activity calls are given as the source filed them. No cut-off for these calls is given here.
Key:
[1] = biological target: Protein phosphatase 1A (Rattus norvegicus) (UniProt P20650); assay: Inhibition of PP2C alpha at 100 uM
[2] = Inhibition of PP2A
In short: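 Substrate: DARPP-32 pThr34, from rat DARPP-32 expressed in E. coli as a His-tag fusion and phosphorylated by PKA with γ-32P-ATP. Enzyme: PP2A trimer partially purified from rat brain. Duplicate reactions, 10 min at room temperature, stopped with TCA. Supernatant and pellet 32P counted by Cerenkov.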

[3] = biological target: Protein phosphatase 1A (Rattus norvegicus) (UniProt P20650); assay: Inhibition of PP2C alpha
[4] = Inhibition of PP1
In short: (§1)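 PP1 catalytic fragment acting on 32P-labeled phosphorylase a, which was made from rabbit muscle phosphorylase b with phosphorylase kinase. Duplicate reactions were started with substrate, run 10 min at room temperature and stopped with TCA. Released 32P measured by Cerenkov counting.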

[5] = biological target: Calcineurin PP2B (Rattus norvegicus); assay: Inhibition of PP2B
[6] = Inhibition of PP1 at 100 uM
In short: as §1

Chain of Protein phosphatase 1A (Rattus norvegicus) (P20650 whole entry, looked up): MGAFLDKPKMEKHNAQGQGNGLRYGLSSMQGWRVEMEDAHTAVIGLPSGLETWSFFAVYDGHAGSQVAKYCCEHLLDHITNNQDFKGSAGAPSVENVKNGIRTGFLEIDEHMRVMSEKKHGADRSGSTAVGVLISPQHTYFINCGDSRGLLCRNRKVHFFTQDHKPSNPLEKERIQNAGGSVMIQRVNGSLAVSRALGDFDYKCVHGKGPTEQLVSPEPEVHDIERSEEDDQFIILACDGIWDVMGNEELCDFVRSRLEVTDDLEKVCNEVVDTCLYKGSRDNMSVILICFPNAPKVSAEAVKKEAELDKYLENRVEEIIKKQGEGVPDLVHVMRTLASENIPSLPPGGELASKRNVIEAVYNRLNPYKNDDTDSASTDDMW

| inhibition [1] [%] | Activity [2] | Structure (SMILES) | other results |
| --- | --- | --- | --- |
| > 30 | – | CC(C)CC(N)C(=O)Nc1ccc2ccccc2c1 (configuration not stated) | – |
| > 50 | – | C/N=C(N)/N=C(\N)Nc1cc2ccccc2c2ccccc12 | IC50 [3]: 20 µM |
| > 50 | – | Ic1ccc2c(c1)N(c1ccccc1)c1cc(Nc3ccc4nc5ccc(I)cc5[n+](-c5ccccc5)c4c3)ccc1N2 | – |
| – | Active | CCCCCCCCCCCC1N=C(N)N=C(N)N1c1cccc(Br)c1 (configuration not stated) | – |
| – | – | CC1(C)N=C(N)N=C(N)N1c1ccc(CCCCc2ccccc2)cc1 | IC50 [2]: 50 µM; IC50 [4]: 50 µM; IC50 [5]: 50 µM |
| > 30 | Active | Cc1cc(N)c2cc(NC(=O)Nc3ccc4nc(C)cc(N)c4c3)ccc2n1 | Activity [6]: Active |

| Structure (SMILES) | inhibition [1] [%] | Activity [2] | other results |
| --- | --- | --- | --- |
| CC1Oc2cc3c(-c4c(O)cc(O)c5c(O)c6c(cc45)OC(C)C(C)C6=O)c(O)cc(O)c3c(O)c2C(=O)C1C (configuration not stated) | – | Active | – |
